Test results: ChEMBL document CHEMBL3739259, “Defining Key Structural Determinants for the Pro-osteogenic Activity of Flavonoids” (J Nat Prod, 2015)
Calls of active or inactive are those of the source. The rule behind the calls is not given here.

Key:
[1] = Cytotoxicity against human MSC assessed as decrease in cell number at 1 to 10 uM after 9 days by methylene blue staining based microscopy relative to control; details: 216 h
Method in brief: (§1)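 Passage-3 bone-marrow hMSCs, high density in Os.D medium, dosed with 1, 5 or 10 μM compound (0.1% v/v DMSO final) on days 0, 3 and 6 with medium changes. Cell number measured on day 9 by methylene blue proliferation assay. Expressed as % of untreated control; three independent triplicate experiments, mean ± SEM, one-way ANOVA versus vehicle.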

[2] = Cytotoxicity against human MSC assessed as cell viability at 10 uM measured on day 1 by alamar blue assay (reference value: 97 to 101%); details: MSC cells, read-out: Activity
[3] = test system: MSC; test: (§2) Induction of osteogenic differentiation in human MSC assessed as increase in ALP activity at 1 uM using p-NPP as substrate after 9 days by colorimetric method relative to control; format: functional
Method in brief: (§3)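 ALP read on day 9 in passage-3 bone-marrow hMSCs cultured at high density in Os.D medium. Compound (1, 5 or 10 μM, 0.1% v/v DMSO final) was re-applied on days 0, 3 and 6. Colorimetric p-nitrophenyl phosphate method, normalised to time and cell number (pNP/min/20,000 cells). Expressed as % of untreated control; three independent triplicate experiments; one-way ANOVA versus vehicle.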

[4] = Decrease in ALP activity in human MSC using p-NPP as substrate at 10 uM after 9 days by colorimetric method relative to control; format: functional; set-up: Activity: scale not given: the % may be the effect or the level left
Method in brief: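 Passage-3 bone-marrow hMSCs from healthy donors, cultured at high density in osteogenic (Os.D) medium; compound given at days 0, 3 and 6 with media change every 3 days, final 0.1% (v/v) DMSO; vehicle, 50 nM calcitriol and untreated controls. Day-9 ALP by para-nitrophenyl phosphate colorimetry, normalised to time and cell number (methylene blue); % of untreated control, 3 independent triplicate experiments ± SEM.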

[5] = Cytotoxicity against human MSC assessed as cell viability at 5 uM measured on day 1 by alamar blue assay (reference value: 97 to 101%); details: MSC cells, read-out: Activity
[6] = Cytotoxicity against human MSC assessed as cell viability at 10 uM treated for 3 days measured on day 4 by alamar blue assay (reference value: 97 to 100%); details: MSC cells, read-out: Activity
[7] = test system: MSC; test: (§4) Induction of osteogenic differentiation in human MSC assessed as increase in ALP activity at 5 uM using p-NPP as substrate after 9 days by colorimetric method relative to control; format: functional; method in brief: as §3
[8] = Cytotoxicity against human MSC assessed as cell viability at 10 uM treated for 6 days measured on day 7 by alamar blue assay (reference value: 96 to 101%); details: MSC cells, read-out: Activity
[9] = Cytotoxicity against human MSC assessed as cell viability at 1 uM measured on day 1 by alamar blue assay (reference value: 97 to 101%); details: MSC cells, read-out: Activity
[10] = Cytotoxicity against human MSC assessed as cell viability at 5 uM treated for 3 days measured on day 4 by alamar blue assay (reference value: 97 to 100%); details: MSC cells, read-out: Activity
[11] = Cytotoxicity against human MSC assessed as cell viability at 1 uM treated for 6 days measured on day 7 by alamar blue assay (reference value: 96 to 101%); details: MSC cells, read-out: Activity
[12] = Decrease in ALP activity in human MSC using p-NPP as substrate at 5 uM after 9 days by colorimetric method relative to control; format: functional; set-up: Activity: scale not given: the % may be the effect or the level left; method in brief: as §3
[13] = Cytotoxicity against human MSC assessed as cell viability at 5 uM treated for 6 days measured on day 7 by alamar blue assay (reference value: 96 to 101%); details: MSC cells, read-out: Activity
[14] = Cytotoxicity against human MSC assessed as cell viability at 1 uM treated for 3 days measured on day 4 by alamar blue assay (reference value: 97 to 100%); details: MSC cells, read-out: Activity
[15] = Cytotoxicity against human MSC assessed as […] in cell number at 1 to 10 uM after 9 days by methylene blue staining based microscopy relative to control; details: 216 h; method in brief: as §1
[16] = Induction of osteogenic differentiation in human MSC assessed as increase in ALP activity at 10 uM using p-NPP as substrate after 9 days by colorimetric method relative to control; format: functional; method in brief: as §3
[17] = Cytotoxicity against human MSC assessed as cell viability at 1 uM treated for 3 days measured on day 4 by alamar blue assay (reference value: 100 +/- 1%); details: MSC cells, read-out: Activity
[18] = Cytotoxicity against human MSC assessed as decrease in cell number at 10 uM after 9 days by methylene blue staining based microscopy relative to control; details: 216 h; method in brief: as §1
[19] = as §2; format: functional; method in brief: as §3
[20] = Induction of matrix mineralization in human MSC assessed as increase in calcium deposition across cell monolayer at 10 uM after 20 days by Alizarin red S staining based microscopy relative to control; format: functional
[21] = Cytotoxicity against human MSC assessed as cell viability at 10 uM treated for 6 days measured on day 7 by alamar blue assay (reference value: 98%); details: MSC cells, read-out: Activity
[22] = as §4; format: functional; method in brief: as §3
[23] = test system: MSC; test: Induction of osteogenic differentiation in human MSC assessed as increase in ALP activity using p-NPP as substrate after 9 days by colorimetric method; format: functional; method in brief: as §3
[24] = Cytotoxicity against human MSC assessed as cell viability at 1 uM treated for 6 days measured on day 7 by alamar blue assay (reference value: 98%); details: MSC cells, read-out: Activity
[25] = Cytotoxicity against human MSC assessed as cell viability at 1 uM measured on day 1 by alamar blue assay (reference value: […] +/- 1%); details: MSC cells, read-out: Activity
[26] = Cytotoxicity against human MSC assessed as cell viability at 5 uM treated for 6 days measured on day 7 by alamar blue assay (reference value: 98%); details: MSC cells, read-out: Activity
[27] = Cytotoxicity against human MSC assessed as cell viability at 10 uM after 24 hrs measured on day 1 by alamar blue assay (reference value: […] +/- 1%); details: MSC cells, read-out: Activity
[28] = Cytotoxicity against human MSC assessed as cell viability at 10 uM treated for 3 days measured on day 4 by alamar blue assay (reference value: 100 +/- 1%); details: MSC cells, read-out: Activity
[29] = Cytotoxicity against human MSC assessed as cell viability at 5 uM after 24 hrs measured on day 1 by alamar blue assay (reference value: […] +/- 1%); details: MSC cells, read-out: Activity
[30] = Cytotoxicity against human MSC assessed as cell viability at 5 uM treated for 3 days measured on day 4 by alamar blue assay (reference value: 100 +/- 1%); details: MSC cells, read-out: Activity
[31] = Cytotoxicity against human MSC assessed as decrease in cell number at 5 uM after 9 days by methylene blue staining based microscopy relative to control; details: 216 h; method in brief: as §1

Row | Structure (SMILES) | viability at 1 day, 10 µM [2] | Activity [3] | viability at 1 day, 5 µM [5] | viability at 72 h, 10 µM [6] | viability at 144 h, 10 µM [8] | viability at 1 day, 1 µM [9] | viability at 72 h, 5 µM [10] | viability at 144 h, 1 µM [11] | viability at 144 h, 5 µM [13] | viability at 72 h, 1 µM [14] | viability at 72 h, 1 µM [17] | viability at 144 h, 10 µM [21] | Activity [22] | viability at 144 h, 1 µM [24] | viability at 1 day, 1 µM [25] | viability at 144 h, 5 µM [26] | viability at 24 h, 10 µM [27] | viability at 72 h, 10 µM [28] | viability at 24 h, 5 µM [29] | viability at 72 h, 5 µM [30] | other results
1 | O=C(O[C@@H]1Cc2c(O)cc(O)cc2O[C@@H]1c1cc(O)c(O)c(O)c1)c1cc(O)c(O)c(O)c1 [EPIGALOCATECHIN GALLATE] | 90% | inactive | 98% | 89% | 102% | 101% | 91% | 101% | 101% | 93% |  |  |  |  |  |  |  |  |  |  | fold change (FC) [1]: 0.43; fold change (FC) [4]: 0.75; Activity [7]: inactive; Activity [12]: 84%
2 | COc1ccc([C@@H]2CC(=O)c3c(O)cc(O)cc3O2)cc1O [HESPERETIN] | 96% | inactive | 95% | 103% | 98% | 102% | 102% | 97% | 99% | 98% |  |  |  |  |  |  |  |  |  |  | Activity [7]: inactive; Activity [15]: Toxic; fold change (FC) [16]: 1.72
3 | COc1ccc(-c2oc3cc(O)cc(O)c3c(=O)c2O)cc1 [KAEMPFERIDE] |  |  |  |  |  |  |  |  |  |  | 95% | 99% | 237% | 97% | 112% | 98% | 111% | 95% | 112% | 95% | Activity [18]: Non-toxic; Activity [19]: 143%; fold change (FC) [20]: 3.17; Activity [23]: Dose-dependent effect; Activity [16]: 281%
4 | O=c1c(O)c(-c2ccc(O)cc2)oc2cc(O)cc(O)c12 [KAEMPFEROL] | 104% | inactive | 104% | 98% | 97% | 96% | 98% | 100% | 100% | 97% |  |  | 237% |  |  |  |  |  |  |  | fold change (FC) [22]: 1.52; Activity [23]: Dose-dependent effect; Activity [15]: Toxic; Activity [16]: 268%; fold change (FC) [16]: 1.32
5 | O=c1c(O)c(-c2cc(O)c(O)c(O)c2)oc2cc(O)cc(O)c12 [MYRICETIN] | 101% | inactive | 94% | 101% | 98% | 100% | 97% | 97% | 98% | 97% |  |  |  |  |  |  |  |  |  |  | Activity [1]: Toxic; fold change (FC) [4]: 0.62; fold change (FC) [12]: 0.74
6 | O=C1C[C@@H](c2ccccc2)Oc2cc(O)cc(O)c21 [PINOCEMBRIN] |  | inactive |  |  |  |  |  |  |  |  | 94% | 98% | 107% | 96% | 109% | 97% | 111% | 96% | 110% | 95% | Activity [1]: Non-toxic; Activity [16]: 121%
7 | O=c1cc(-c2cc(O)c(O)c(O)c2)oc2cc(O)cc(O)c12 [TRICETIN] |  | inactive |  |  |  |  |  |  |  |  | 99% | 94% |  | 97% | 108% | 94% | 104% | 95% | 106% | 95% | fold change (FC) [18]: 0.47; Activity [4]: 79%; fold change (FC) [31]: 0.68; Activity [12]: 99%
